Test results as given in ChEMBL document CHEMBL5260797, “N-(1-Benzyl-3,5-dimethyl-1H-pyrazol-4-yl)benzamides: Antiproliferative Activity and Effects on mTORC1 and Autophagy” (ACS Med Chem Lett, 2017).

Test system: MIA PaCa-2
Assay: Antiproliferative activity against human MIA PaCa-2 cells assessed as cell viability measured after 72 hrs by MTT assay
Format: functional, cell-based
Conditions: MIA PaCa-2, 72 h
Summary of the method: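 MIA PaCa-2 pancreatic cancer cells; EC50 values determined in triplicate.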

CNC(=O)c1cccc(Cn2nc(C)c(NC(=O)c3ccc(COc4ccc(C)cc4)cc3)c2C)c1
EC50: 2.6 µM

CNC(=O)c1cccc(Cn2nc(C)c(NC(=O)c3ccc(COc4cccc(C(F)(F)F)c4)cc3)c2C)c1
EC50: 2.3 µM

CNC(=O)c1cccc(Cn2nc(C)c(NC(=O)c3ccc(COc4cccc(C)c4)cc3)c2C)c1
EC50: 6.2 µM

Nc1ccn([C@@H]2O[C@H](CO)[C@@H](O)C2(F)F)c(=O)n1 [GEMCITABINE]
EC50: 0.0015 µM

CNC(=O)c1cccc(Cn2nc(C)c(NC(=O)c3ccc(COc4ccccc4C)cc3)c2C)c1
EC50: 2.1 µM

Cc1nn(Cc2ccc(C(N)=O)cc2)c(C)c1NC(=O)c1ccc(COc2ccccc2)cc1
EC50: > 100 µM

CNC(=O)c1cccc(Cn2nc(C)c(NC(=O)c3ccc(COc4cccc(Cl)c4)cc3)c2C)c1
EC50: 5.9 µM

CNC(=O)c1cccc(Cn2nc(C)c(NC(=O)c3ccc(COc4ccc(OC)cc4)cc3)c2C)c1
EC50: 8 µM

C#Cc1cccc(Nc2ncnc3cc(OCCOC)c(OCCOC)cc23)c1 [ERLOTINIB]
EC50: 27 µM

Cc1nn(Cc2cccc(C(=O)NC(C)C)c2)c(C)c1NC(=O)c1ccc(COc2ccccc2)cc1
EC50: 8.9 µM

Cc1nn(Cc2cccc(C(=O)Nc3ccccc3)c2)c(C)c1NC(=O)c1ccc(COc2ccccc2)cc1
EC50: 6.4 µM

Cc1nn(Cc2cccc(C(N)=O)c2)c(C)c1NC(=O)c1ccc(COc2ccccc2)cc1
EC50: 9.2 µM

Fc1ccc(CNc2ncnc3ccc(F)cc23)cc1
EC50: 20 µM

CNC(=O)c1cccc(Cn2nc(C)c(NC(=O)c3ccc(COc4ccccc4Cl)cc3)c2C)c1
EC50: 6.3 µM
